Test results taken from PMC10965878 (Infectious Diseases and Therapy, 2024).
Values joined by “and” are separate entries in the source; they are usually repeats but may differ in a detail not shown here. Equal entries are not always repeated. Where two headings read alike, the source gives them in different places.

Experiments:
plasma protein [1] = experiment: Unbound fraction in plasma; format: in vivo; settings: human, oral, 375 mg, protein binding rate (= [1 − unbound fraction] × 100), humans
[2] = Safety assessment: treatment-emergent adverse events; format: in vivo, human; settings: single oral 375 mg
Procedure, shortened: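 Open-label, nonrandomized, parallel-group Phase 1 study in adults with mild, moderate or severe renal impairment (severe excluded if hemodialysis-dependent) and normal renal function. Normal-function controls were matched to moderate-impairment participants by sex, age (± 5 years) and BMI (± 10%). Each received a single oral 375 mg dose as three 125-mg tablets. TEAEs were recorded for nature, frequency and severity, and coded by MedDRA v25.0 System Organ Class/Preferred Term in all treated participants.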

[3] = for AUC0–last GLS mean ratio / t1/2,z GLS mean ratio / Ae (cumulative amount excreted unchanged in urine) / CL/F / Feu (fraction of dose excreted unchanged into urine): single oral 375 mg; for Ae (cumulative amount excreted unchanged in urine) / CL/F / Feu (fraction of dose excreted unchanged into urine): geometric mean (CV%)
[4] = system: organic cation transporter (OCT) 2; settings: in vitro; cited from earlier work
[5] = system: multidrug and toxin extrusion (MATE) 1; settings: in vitro; cited from earlier work
MATE-2K = settings: in vitro; cited from earlier work
plasma protein [6] = settings: mice; cited from earlier work
plasma protein [7] = settings: hamsters; cited from earlier work
[8] = 750 mg once followed by 250 mg once daily for 4 days (750/250 mg); cited from earlier work
[9] = mild impairment/normal function
[10] = moderate impairment/normal function
[11] = severe impairment/normal function

## Cn1cnc(Cn2c(=O)[nH]/c(=N\c3cc4cn(C)nc4cc3Cl)n(Cc3cc(F)c(F)cc3F)c2=O)n1 [ensitrelvir]
Plasma protein [1]
  fraction unbound: 0.983 to 0.988
[2]; mild renal impairment (N = 8)
  Any treatment-related TEAE: 1 (12.5) n (%)
[2]; moderate renal impairment (N = 8)
  Any treatment-related TEAE: 1 (12.5) n (%)
[2]; all groups
  severity category of all TEAEs and treatment-related TEAEs: mild or moderate
[3]; [9]
  AUC0–last GLS mean ratio: 1.4303
  t1/2,z GLS mean ratio: 1.19 and 1.1855
[3]; mild renal impairment
  Ae (cumulative amount excreted unchanged in urine): 45.7 (44.7) mg
  CL/F: 0.262 (20.8) L/h
  Feu (fraction of dose excreted unchanged into urine): 12.2 (44.7) %
[3]; [10]
  AUC0–last GLS mean ratio: 1.4780
  t1/2,z GLS mean ratio: 1.24 and 1.2434
[3]; moderate renal impairment
  Ae (cumulative amount excreted unchanged in urine): 58.6 (20.6) mg
  CL/F: 0.253 (26.0) L/h
  Feu (fraction of dose excreted unchanged into urine): 15.6 (20.6) %
[3]; normal renal function
  Ae (cumulative amount excreted unchanged in urine): 54.8 (29.5) mg
  CL/F: 0.376 (26.0) L/h
  Feu (fraction of dose excreted unchanged into urine): 14.6 (29.5) %
[3]; renal impairment vs normal renal function
  increased AUC level with renal impairment: < 2 fold
[3]; [11]
  AUC0–last GLS mean ratio: 1.5475
  t1/2,z GLS mean ratio: 1.61 and 1.6072
[3]; severe renal impairment
  Ae (cumulative amount excreted unchanged in urine): 49.2 (26.5) mg
  CL/F: 0.235 (26.1) L/h
  Feu (fraction of dose excreted unchanged into urine): 13.1 (26.5) %
[4]
  substrate for OCT2: not a substrate
[5]
  substrate for MATE1: not a substrate
MATE-2K
  substrate for MATE-2K: not a substrate
Plasma protein [6]
  protein binding rate: 97.6%
Plasma protein [7]
  protein binding rate: 98.3%
[8]
  tolerability: demonstrated tolerability
